In ChEMBL document CHEMBL1275348, “Design, synthesis, and evaluation of duocarmycin O-amino phenol prodrugs subject to tunable reductive activation” (J Med Chem, 2010):
Calls of active or inactive are those of the source. The rule behind the calls is not given here.

Tests used:
[1] = test system: L1210; experiment: Cytotoxicity against mouse L1210 cells; assay type: functional, cell-based
[2] = Chemical stability of the compound in phosphate buffer of pH 7 assessed as half life; assay type: physicochemical
How it was run: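 The compound was held in pH 7.0 phosphate buffer for up to 72 h. Cleavage was followed as release of CBI-indole2, and the half-life was estimated from this.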

[3] = test system: L1210; experiment: Antitumor activity against mouse L1210 cells xenografted in DBA/2J mouse assessed as mean survival period at 100 mg/kg, ip administered 3 times on day 1, 5 and 9 postimplantation; assay type: functional; details: route intraperitoneal
How it was run: (§1)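 Syngeneic L1210 leukemia cells (1 × 10^6) were injected i.p. into DBA/2J mice on day 0. Ten mice were randomly assigned per treatment or vehicle group. Compounds were formulated in 30% DMSO plus 0.7% glucose solution and injected i.p. on days 1, 5 and 9. Animals were monitored daily and weighed three times weekly, with the study running 120 days.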

[4] = test system: L1210; experiment: Antitumor activity against mouse L1210 cells xenografted in DBA/2J mouse assessed as mean survival period at 50 mg/kg, ip administered 3 times on day 1, 5 and 9 postimplantation; assay type: functional; details: route intraperitoneal; how it was run: as §1
[5] = test system: L1210; experiment: Antitumor activity against mouse L1210 cells xenografted in DBA/2J mouse assessed as mean survival period at 250 mg/kg, ip administered 3 times on day 1, 5 and 9 postimplantation; assay type: functional; details: route intraperitoneal; how it was run: as §1
[6] = test system: L1210; experiment: Antitumor activity against mouse L1210 cells xenografted in DBA/2J mouse assessed as mean survival period at 500 mg/kg, ip administered 3 times on day 1, 5 and 9 postimplantation; assay type: functional; details: route intraperitoneal; how it was run: as §1
[7] = test system: L1210; experiment: Antitumor activity against mouse L1210 cells xenografted in DBA/2J mouse at 50 mg/kg, ip administered 3 times on day 1, 5 and 9 postimplantation relative to control; assay type: functional; details: route intraperitoneal; how it was run: as §1
[8] = test system: L1210; experiment: Antitumor activity against mouse L1210 cells xenografted in DBA/2J mouse at 250 mg/kg, ip administered 3 times on day 1, 5 and 9 postimplantation relative to control; assay type: functional; details: route intraperitoneal; how it was run: as §1
[9] = test system: L1210; experiment: Antitumor activity against mouse L1210 cells xenografted in DBA/2J mouse at 500 mg/kg, ip administered 3 times on day 1, 5 and 9 postimplantation relative to control; assay type: functional; details: route intraperitoneal; how it was run: as §1
[10] = test system: L1210; experiment: Antitumor activity against mouse L1210 cells xenografted in DBA/2J mouse assessed as survival at 50 mg/kg, ip administered 3 times on day 1, 5 and 9 postimplantation; assay type: functional, organism-based; how it was run: as §1
[11] = test system: L1210; experiment: Antitumor activity against mouse L1210 cells xenografted in DBA/2J mouse assessed as survival at 100 mg/kg, ip administered 3 times on day 1, 5 and 9 postimplantation; assay type: functional, organism-based; how it was run: as §1
[12] = test system: L1210; experiment: Antitumor activity against mouse L1210 cells xenografted in DBA/2J mouse at 100 ug/kg, ip administered 3 times on day 1, 5 and 9 postimplantation relative to control; details: route intraperitoneal
[13] = test system: L1210; experiment: Antitumor activity against mouse L1210 cells xenografted in DBA/2J mouse assessed as mean survival period at 10 mg/kg, ip administered 3 times on day 1, 5 and 9 postimplantation; assay type: functional; details: route intraperitoneal; how it was run: as §1
[14] = test system: L1210; experiment: Antitumor activity against mouse L1210 cells xenografted in DBA/2J mouse assessed as mean survival period at 30 mg/kg, ip administered 3 times on day 1, 5 and 9 postimplantation; assay type: functional; details: route intraperitoneal; how it was run: as §1
[15] = test system: L1210; experiment: Antitumor activity against mouse L1210 cells xenografted in DBA/2J mouse assessed as mean survival period at 60 mg/kg, ip administered 3 times on day 1, 5 and 9 postimplantation; assay type: functional; details: route intraperitoneal; how it was run: as §1
[16] = test system: L1210; experiment: Antitumor activity against mouse L1210 cells xenografted in DBA/2J mouse at 10 mg/kg, ip administered 3 times on day 1, 5 and 9 postimplantation relative to control; assay type: functional; details: route intraperitoneal
How it was run: (§2)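 DBA/2J mice received syngeneic L1210 cells (1 × 10^6) i.p. on day 0. Groups of ten mice were randomised to drug or vehicle. Dosing was i.p. on days 1, 5 and 9 in 30% DMSO plus 0.7% glucose solution. Animals were checked daily and weighed three times per week. The study ran 120 days, with survival compared against untreated controls.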

[17] = test system: L1210; experiment: Antitumor activity against mouse L1210 cells xenografted in DBA/2J mouse at 30 mg/kg, ip administered 3 times on day 1, 5 and 9 postimplantation relative to control; assay type: functional; details: route intraperitoneal; how it was run: as §2
[18] = test system: L1210; experiment: Antitumor activity against mouse L1210 cells xenografted in DBA/2J mouse at 60 ug/kg, ip administered 3 times on day 1, 5 and 9 postimplantation relative to control; details: route intraperitoneal
[19] = test system: L1210; experiment: Antitumor activity against mouse L1210 cells xenografted in DBA/2J mouse assessed as mean survival period at 200 mg/kg, ip administered 3 times on day 1, 5 and 9 postimplantation; assay type: functional; details: route intraperitoneal; how it was run: as §1
[20] = test system: L1210; experiment: Antitumor activity against mouse L1210 cells xenografted in DBA/2J mouse at 200 mg/kg, ip administered 3 times on day 1, 5 and 9 postimplantation relative to control; assay type: functional; details: route intraperitoneal; how it was run: as §1
[21] = test system: L1210; experiment: Antitumor activity against mouse L1210 cells xenografted in DBA/2J mouse assessed as survival at 10 mg/kg, ip administered 3 times on day 1, 5 and 9 postimplantation; assay type: functional, organism-based; how it was run: as §1
[22] = test system: L1210; experiment: Antitumor activity against mouse L1210 cells xenografted in DBA/2J mouse assessed as survival at 30 mg/kg, ip administered 3 times on day 1, 5 and 9 postimplantation; assay type: functional, organism-based; how it was run: as §1
[23] = test system: L1210; experiment: Antitumor activity against mouse L1210 cells xenografted in DBA/2J mouse assessed as survival at 60 mg/kg, ip administered 3 times on day 1, 5 and 9 postimplantation; assay type: functional, organism-based; how it was run: as §1
[24] = test system: L1210; experiment: Antitumor activity against mouse L1210 cells xenografted in DBA/2J mouse assessed as survival at 200 mg/kg, ip administered 3 times on day 1, 5 and 9 postimplantation; assay type: functional, organism-based; how it was run: as §1

CC(C)(C)C(=O)NOc1cc2c(c3ccccc13)[C@H](CCl)CN2C(=O)c1cc2cc(NC(=O)c3cc4ccccc4[nH]3)ccc2[nH]1
IC50 [1]: 0.08 nM
half-life [2]: 6 h

CN(Oc1cc2c(c3ccccc13)[C@H](CCl)CN2C(=O)c1cc2cc(NC(=O)c3cc4ccccc4[nH]3)ccc2[nH]1)C(=O)OC(C)(C)C
IC50 [1]: 0.9 nM

NC(=O)NOc1cc2c(c3ccccc13)[C@H](CCl)CN2C(=O)c1cc2cc(NC(=O)c3cc4ccccc4[nH]3)ccc2[nH]1
IC50 [1]: 1.1 nM
Time [3]: 33 days
Time [4]: 29 days
Time [5]: 39 days
Time [6]: 71 days
T/C [7]: 133%
T/C [8]: 177%
T/C [9]: 323%
Activity [10]: inactive
Activity [11]: inactive
T/C [12]: 152%

COc1c(O)c2c(c3cc(C(=O)N4CCc5c4c(O)c(OC)c4[nH]c(C(=O)N6C[C@H]7C[C@@]78C6=CC(=O)c6[nH]cc(C)c68)cc54)[nH]c13)CCN2C(N)=O [(+)-CC-1065]
IC50 [1]: 0.02 nM

O=C(Nc1ccc2[nH]c(C(=O)N3C[C@@H](CCl)c4c3cc(O)c3ccccc43)cc2c1)c1cc2ccccc2[nH]1 [SECO-CBI-INDOLE]
IC50 [1]: 0.03 nM
Time [13]: 42 days
Time [14]: 51 days
Time [15]: 78 days
Time [3]: 73 days
T/C [16]: 192%
T/C [17]: 230%
T/C [18]: 352%
T/C [12]: 333%

CN(Oc1cc2c(c3ccccc13)[C@@H](CCl)CN2C(=O)c1cc2cc(NC(=O)c3cc4ccccc4[nH]3)ccc2[nH]1)C(=O)OC(C)(C)C
IC50 [1]: 30 nM

O=C(Nc1ccc2[nH]c(C(=O)N3C[C@H](CCl)c4c3cc(O)c3ccccc43)cc2c1)c1cc2ccccc2[nH]1
IC50 [1]: 0.9 nM

CC(C)(C)OC(=O)NOc1cc2c(c3ccccc13)[C@H](CCl)CN2C(=O)c1cc2cc(NC(=O)c3cc4ccccc4[nH]3)ccc2[nH]1
IC50 [1]: 0.1 nM
Time [13]: 50 days
Time [14]: 58 days
Time [15]: 69 days
Time [3]: 86 days
T/C [16]: 225%
T/C [17]: 265%
T/C [18]: 315%
T/C [12]: 389%

COC(=O)NOc1cc2c(c3ccccc13)[C@H](CCl)CN2C(=O)c1cc2cc(NC(=O)c3cc4ccccc4[nH]3)ccc2[nH]1
IC50 [1]: 0.5 nM
Time [13]: 24 days
Time [14]: 29 days
Time [15]: 28 days
Time [3]: 27 days
Time [19]: 32 days
T/C [16]: 110%
T/C [17]: 133%
T/C [20]: 145%
Activity [11]: inactive
Activity [21]: inactive
Activity [22]: inactive
Activity [23]: inactive
Activity [24]: inactive
T/C [18]: 126%
T/C [12]: 122%

CC(C)(C)OC(=O)NOc1cc2c(c3ccccc13)[C@@H](CCl)CN2C(=O)c1cc2cc(NC(=O)c3cc4ccccc4[nH]3)ccc2[nH]1
IC50 [1]: 4 nM

NC(=O)NOc1cc2c(c3ccccc13)[C@@H](CCl)CN2C(=O)c1cc2cc(NC(=O)c3cc4ccccc4[nH]3)ccc2[nH]1
IC50 [1]: 30 nM

CC(C)(C)C(=O)NOc1cc2c(c3ccccc13)[C@@H](CCl)CN2C(=O)c1cc2cc(NC(=O)c3cc4ccccc4[nH]3)ccc2[nH]1
IC50 [1]: 3.5 nM

COC(=O)NOc1cc2c(c3ccccc13)[C@@H](CCl)CN2C(=O)c1cc2cc(NC(=O)c3cc4ccccc4[nH]3)ccc2[nH]1
IC50 [1]: 9 nM
